Experimental data from different studies.
Read-out: cell growth or viability

Structure (SMILES) | cell line | assay | setting | quantity | value
Nc1nc(F)nc2c1ncn2[C@@H]1O[C@H](COP(=O)(O)O)[C@@H](O)[C@@H]1O | LLC-MK2 | – | 5 days | CC50 | 60.6 µM
COc1ccc(C[C@H](NC(=O)[C@H](C)NC(=O)CN2CCOCC2)C(=O)N[C@@H](Cc2ccccc2)C(=O)C(=O)Nc2ccccc2)cc1 | Caco-2 | ATP luminescence | 48 h | CC50 | 16.2 µM
CC=C1[C@H]2C=C(C)C[C@]1(N(C)C)c1ccc(OC)nc1C2 | IMR-90 | MTT | 100 µM, 24 h | cell death | 5.5%
CC(C)(C)NC(=O)N[C@H](C(=O)N1C[C@H]2[C@@H]([C@H]1C(=O)NC(CC1CCC1)C(=O)C(N)=O)C2(C)C)C(C)(C)C (some centres unmarked) | Caco-2 | neutral red | 48 h | CC50 | > 100 µM
O=c1c(O[C@@H]2O[C@H](CO)[C@@H](O)[C@H](O)[C@H]2O)c(-c2ccc(O)cc2)oc2cc(O)cc(O)c12 | RD | WST-1 | – | IC50 | 48.8 µM
Nc1nc(F)nc2c1ncn2[C@@H]1O[C@H](CO)[C@@H](O)[C@@H]1O | LLC-MK2 | – | 5 days | CC50 | 54.1 µM
CC=C1[C@H]2C=C(C)C[C@]1(N)c1cc(CC)c(=O)[nH]c1C2 | IMR-90 | MTT | 100 µM, 24 h | cell death | 2.2%
CC(C)C[C@@H](C=O)NC(=O)[C@H](CC(C)C)NC(=O)[C@H](CC(C)C)NC(=O)OCc1ccccc1 | Caco-2 | neutral red | 48 h | CC50 | < 0.15 µM
